Test results from ChEMBL document CHEMBL5724801, “EUbOPEN Chemogenomics Library - Multiplex” (2024).
“And” between values parts separate entries of the source, which are not always exact repeats. Equal values may be shown once.

Test system: Fibroblast
Assay: Multiplex assay against human fibroblast
Type: toxicity, cell-based
In short: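 Values for tubulin, mitochondrial-mass and membrane-permeability phenotypes are per cents of cells with healthy nuclei. These cells were identified by CellPathfinder machine-learning gating of live cells that had been stained at seeding with Hoechst33342, BioTracker Green Microtubule Cytoskeleton Dye, MitoTracker Red and Annexin V Alexa Fluor 680 and imaged on a CQ1 microscope at 37°C and 5% CO2 after compound addition. The gating first set Hoechst high-intensity objects apart from normal cells, then split normal cells into healthy, pyknosed or fragmented nuclei, and pyknosed cells into mitotic or apoptotic.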

[1] = 12 h, 1 µM, compound concentration 1 uM
[2] = 12 h, 10 µM, compound concentration 10 uM
[3] = 24 h, 1 µM, compound concentration 1 uM
[4] = 24 h, 10 µM, compound concentration 10 uM
[5] = 48 h, 1 µM, compound concentration 1 uM
[6] = 48 h, 10 µM, compound concentration 10 uM

CCOC(=O)c1c(/C(C#N)=C\N)c2ccc(Cl)c(Cl)c2n1C
Population Fragmented Nuclei (%) [1]: 11.86% and 4.52% | Population Healthy Nuclei (%) [1]: 64.41% and 76.92% | Population Hoechst High Intensity Objects (%) [1]: 0% | Population Membrane Permeable-Phenotype (%) [1]: 0% and 2.94% | Population Mitochondria Different-Phenotype (%) [1]: 11.84% and 14.71% | Population Mitotic Cells (%) [1]: 96.43% and 85.37% | Population Normal (%) [1]: 100% | Population Pyknosed Nuclei (%) [1]: 23.73% and 18.55% | Population Tubulin-Different-Phenotype (%) [1]: 10.53% and 18.82% | Total Cell Count [1]: 118 and 221 | Population Apoptotic (%) [2]: 24.32% and 12.77% | Population Fragmented Nuclei (%) [2]: 10.92% and 3.83% | Population Healthy Nuclei (%) [2]: 67.82% and 76.17% | Population Hoechst High Intensity Objects (%) [2]: 0% | Population Membrane Permeable-Phenotype (%) [2]: 4.24% and 1.12% | Population Mitochondria Different-Phenotype (%) [2]: 3.39% and 7.82% | Population Mitotic Cells (%) [2]: 75.68% and 87.23% | Population Normal (%) [2]: 100% | Population Pyknosed Nuclei (%) [2]: 21.26% and 20% | Population Tubulin-Different-Phenotype (%) [2]: 15.25% and 16.2% | Total Cell Count [2]: 174 and 235 | Population Apoptotic (%) [3]: 0% and 20.83% | Population Fragmented Nuclei (%) [3]: 7.25% and 3.83% | Population Healthy Nuclei (%) [3]: 72.46% and 85.96% | Population Hoechst High Intensity Objects (%) [3]: 0% | Population Membrane Permeable-Phenotype (%) [3]: 4% and 1.98% | Population Mitochondria Different-Phenotype (%) [3]: 3% and 6.93% | Population Mitotic Cells (%) [3]: 100% and 79.17% | Population Normal (%) [3]: 100% | Population Pyknosed Nuclei (%) [3]: 20.29% and 10.21% | Population Tubulin-Different-Phenotype (%) [3]: 11% and 18.81% | Total Cell Count [3]: 138 and 235 | Population Apoptotic (%) [4]: 14.81% and 20.59% | Population Fragmented Nuclei (%) [4]: 8.02% and 1.27% | Population Healthy Nuclei (%) [4]: 77.54% and 84.39% | Population Hoechst High Intensity Objects (%) [4]: 0% | Population Membrane Permeable-Phenotype (%) [4]: 3.45% and 2.5% | Population Mitochondria Different-Phenotype (%) [4]: 4.14% and 7% | Population Mitotic Cells (%) [4]: 85.19% and 79.41% | Population Normal (%) [4]: 100% | Population Pyknosed Nuclei (%) [4]: 14.44% and 14.35% | Population Tubulin-Different-Phenotype (%) [4]: 11.03% and 18.5% | Total Cell Count [4]: 187 and 237 | Population Apoptotic (%) [5]: 40% and 25% | Population Fragmented Nuclei (%) [5]: 12.18% and 3.67% | Population Healthy Nuclei (%) [5]: 84.62% and 91.43% | Population Hoechst High Intensity Objects (%) [5]: 0% | Population Membrane Permeable-Phenotype (%) [5]: 0% and 2.68% | Population Mitotic Cells (%) [5]: 60% and 75% | Population Normal (%) [5]: 100% | Population Pyknosed Nuclei (%) [5]: 3.21% and 4.9% | Population Tubulin-Different-Phenotype (%) [5]: 7.58% and 20.98% | Total Cell Count [5]: 156 and 245 | Population Apoptotic (%) [6]: 44.44% and 21.05% | Population Fragmented Nuclei (%) [6]: 8.78% and 2.61% | Population Healthy Nuclei (%) [6]: 86.83% and 89.13% | Population Hoechst High Intensity Objects (%) [6]: 0% | Population Membrane Permeable-Phenotype (%) [6]: 0.56% and 2.93% | Population Mitochondria Different-Phenotype (%) [6]: 11.24% and 1.95% | Population Mitotic Cells (%) [6]: 55.56% and 78.95% | Population Normal (%) [6]: 100% | Population Pyknosed Nuclei (%) [6]: 4.39% and 8.26% | Total Cell Count [6]: 205 and 230

CC1(COc2ccc3c(c2)ncn3-c2ccc3cccc(N4CCC(N)CC4)c3n2)COC1 [CRENOLANIB]
Population Fragmented Nuclei (%) [1]: 27% and 33% | Population Healthy Nuclei (%) [1]: 60% and 47% | Population Hoechst High Intensity Objects (%) [1]: 2% and 4% | Population Membrane Permeable-Phenotype (%) [1]: 0% and 7% | Population Mitochondria Different-Phenotype (%) [1]: 4% and 9% | Population Mitotic Cells (%) [1]: 38% and 81% | Population Normal (%) [1]: 97% and 95% | Population Pyknosed Nuclei (%) [1]: 12% and 18% | Population Tubulin-Different-Phenotype (%) [1]: 48% and 67% | Population Apoptotic (%) [2]: 33% and 34% | Population Fragmented Nuclei (%) [2]: 21% and 29% | Population Healthy Nuclei (%) [2]: 48% and 40% | Population Hoechst High Intensity Objects (%) [2]: 4% and 13% | Population Membrane Permeable-Phenotype (%) [2]: 2% and 6% | Population Mitochondria Different-Phenotype (%) [2]: 6% and 9% | Population Mitotic Cells (%) [2]: 66% and 65% | Population Normal (%) [2]: 95% and 86% | Population Pyknosed Nuclei (%) [2]: 30% | Population Tubulin-Different-Phenotype (%) [2]: 43% and 48% | Population Apoptotic (%) [3]: 92% and 50% | Population Fragmented Nuclei (%) [3]: 29% and 41% | Population Healthy Nuclei (%) [3]: 60% and 48% | Population Hoechst High Intensity Objects (%) [3]: 0% and 1% | Population Membrane Permeable-Phenotype (%) [3]: 0% and 4% | Population Mitochondria Different-Phenotype (%) [3]: 9% | Population Normal (%) [3]: 99% and 98% | Population Pyknosed Nuclei (%) [3]: 9% and 10% | Population Tubulin-Different-Phenotype (%) [3]: 61% and 63% | Population Apoptotic (%) [4]: 36% and 34% | Population Fragmented Nuclei (%) [4]: 23% and 25% | Population Healthy Nuclei (%) [4]: 51% and 46% | Population Hoechst High Intensity Objects (%) [4]: 16% and 17% | Population Membrane Permeable-Phenotype (%) [4]: 0% and 6% | Population Mitochondria Different-Phenotype (%) [4]: 8% and 6% | Population Mitotic Cells (%) [4]: 63% and 65% | Population Normal (%) [4]: 83% and 82% | Population Pyknosed Nuclei (%) [4]: 24% and 28% | Population Tubulin-Different-Phenotype (%) [4]: 23% and 38% | Population Fragmented Nuclei (%) [5]: 32% and 44% | Population Healthy Nuclei (%) [5]: 60% and 44% | Population Hoechst High Intensity Objects (%) [5]: 1% and 0% | Population Membrane Permeable-Phenotype (%) [5]: 0% and 5% | Population Mitochondria Different-Phenotype (%) [5]: 8% and 7% | Population Normal (%) [5]: 98% and 99% | Population Pyknosed Nuclei (%) [5]: 7% and 12% | Population Tubulin-Different-Phenotype (%) [5]: 55% and 74% | Population Apoptotic (%) [6]: 42% and 37% | Population Fragmented Nuclei (%) [6]: 16% and 23% | Population Healthy Nuclei (%) [6]: 62% and 42% | Population Hoechst High Intensity Objects (%) [6]: 24% and 21% | Population Membrane Permeable-Phenotype (%) [6]: 1% | Population Mitochondria Different-Phenotype (%) [6]: 6% | Population Mitotic Cells (%) [6]: 57% and 62% | Population Normal (%) [6]: 75% and 78% | Population Pyknosed Nuclei (%) [6]: 21% and 33% | Population Tubulin-Different-Phenotype (%) [6]: 23% and 27%

CCn1c(-c2nonc2N)nc2c(C#CC(C)(C)O)ncc(OCC3CCCNC3)c21 (stereo not given)
Population Apoptotic (%) [1]: 9.09% and 27.03% | Population Fragmented Nuclei (%) [1]: 15.15% and 9.22% | Population Healthy Nuclei (%) [1]: 64.85% and 77.66% | Population Hoechst High Intensity Objects (%) [1]: 0% | Population Membrane Permeable-Phenotype (%) [1]: 4.67% and 1.83% | Population Mitochondria Different-Phenotype (%) [1]: 8.41% and 8.68% | Population Mitotic Cells (%) [1]: 90.91% and 72.97% | Population Normal (%) [1]: 100% | Population Pyknosed Nuclei (%) [1]: 20% and 13.12% | Population Tubulin-Different-Phenotype (%) [1]: 9.35% and 19.63% | Total Cell Count [1]: 165 and 282 | Population Apoptotic (%) [2]: 13.33% and 12.2% | Population Fragmented Nuclei (%) [2]: 17.67% and 9.62% | Population Healthy Nuclei (%) [2]: 66.43% and 74.62% | Population Hoechst High Intensity Objects (%) [2]: 0% | Population Membrane Permeable-Phenotype (%) [2]: 6.91% and 2.06% | Population Mitochondria Different-Phenotype (%) [2]: 25% and 13.4% | Population Mitotic Cells (%) [2]: 86.67% and 87.8% | Population Normal (%) [2]: 100% | Population Pyknosed Nuclei (%) [2]: 15.9% and 15.77% | Population Tubulin-Different-Phenotype (%) [2]: 35.64% and 40.21% | Total Cell Count [2]: 283 and 260 | Population Fragmented Nuclei (%) [3]: 14.1% and 7.45% | Population Healthy Nuclei (%) [3]: 73.08% and 80.78% | Population Hoechst High Intensity Objects (%) [3]: 0% | Population Membrane Permeable-Phenotype (%) [3]: 0.88% and 1.46% | Population Mitochondria Different-Phenotype (%) [3]: 5.26% and 11.65% | Population Mitotic Cells (%) [3]: 90% and 63.33% | Population Normal (%) [3]: 100% | Population Pyknosed Nuclei (%) [3]: 12.82% and 11.76% | Total Cell Count [3]: 156 and 255 | Population Apoptotic (%) [4]: 7.41% and 9.09% | Population Fragmented Nuclei (%) [4]: 24.25% and 15.79% | Population Healthy Nuclei (%) [4]: 61.04% and 77.78% | Population Hoechst High Intensity Objects (%) [4]: 0% | Population Membrane Permeable-Phenotype (%) [4]: 1.79% and 2.26% | Population Mitotic Cells (%) [4]: 92.59% and 90.91% | Population Normal (%) [4]: 100% | Population Pyknosed Nuclei (%) [4]: 14.71% and 6.43% | Population Tubulin-Different-Phenotype (%) [4]: 40.18% and 33.08% | Total Cell Count [4]: 367 and 342 | Population Apoptotic (%) [5]: 23.08% and 33.33% | Population Fragmented Nuclei (%) [5]: 5.03% and 4.44% | Population Healthy Nuclei (%) [5]: 86.79% and 87.1% | Population Hoechst High Intensity Objects (%) [5]: 0% | Population Membrane Permeable-Phenotype (%) [5]: 2.9% and 4.63% | Population Mitotic Cells (%) [5]: 76.92% and 66.67% | Population Normal (%) [5]: 100% | Population Pyknosed Nuclei (%) [5]: 8.18% and 8.47% | Total Cell Count [5]: 159 and 248 | Population Apoptotic (%) [6]: 30% and 29.41% | Population Fragmented Nuclei (%) [6]: 21.53% and 21.32% | Population Healthy Nuclei (%) [6]: 69.97% and 74.37% | Population Hoechst High Intensity Objects (%) [6]: 0% | Population Membrane Permeable-Phenotype (%) [6]: 1.21% and 0.68% | Population Mitochondria Different-Phenotype (%) [6]: 8.91% and 1.71% | Population Mitotic Cells (%) [6]: 70% and 70.59% | Population Normal (%) [6]: 100% | Population Pyknosed Nuclei (%) [6]: 8.5% and 4.31% | Population Tubulin-Different-Phenotype (%) [6]: 29.55% and 33.11% | Total Cell Count [6]: 353 and 394
